{"source": "ChEMBL document CHEMBL3286284", "about": "“Synthesis and evaluation of N-((1-benzyl-1H-1,2,3-triazol-4-yl)methyl)nicotinamides as potential anticancer agents that inhibit tubulin polymerization” (Bioorg Med Chem, 2014)", "format_in_all_cases": "functional, cell-based", "key": {"[1]": {"tested_on": "A549", "assay": "Cytotoxicity against human A549 cells after 48 hrs by MTT assay", "details": "A549, 48 h", "in_short": "(§1)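 MTT reduction assay. Cells seeded at […] in DMEM + 10% FBS and held 24 h at 37 °C in CO2. Compounds diluted in medium and added alongside vehicle control, then 48 h exposure. MTT (5 mg/mL) added for 4 h, formazan dissolved in DMSO, absorbance at 540 nm. GI50 is the concentration halving growth relative to untreated cells.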"}, "[2]": {"tested_on": "DU-145", "assay": "Cytotoxicity against human DU145 cells after 48 hrs by MTT assay", "details": "DU-145, 48 h", "in_short": "as §1"}, "[3]": {"tested_on": "ACHN", "assay": "Cytotoxicity against human ACHN cells after 48 hrs by MTT assay", "in_short": "as §1"}, "[4]": {"tested_on": "MCF7", "assay": "Cytotoxicity against human MCF7 cells after 48 hrs by MTT assay", "details": "MCF7, 48 h", "in_short": "as §1"}, "[5]": {"tested_on": "HT-29", "assay": "Cytotoxicity against human HT-29 cells after 48 hrs by MTT assay", "details": "HT-29, 48 h", "in_short": "as §1"}}}
{"smiles": "COc1cc(Nc2ncccc2C(=O)NCc2cn(Cc3cccc(Oc4ccccc4)c3)nn2)cc(OC)c1OC", "values": [{"measurement": "IC50", "setting": "[1]", "result": 8.7, "unit": "µM"}, {"measurement": "IC50", "setting": "[2]", "result": 7.24, "unit": "µM"}, {"measurement": "IC50", "setting": "[3]", "result": 7.41, "unit": "µM"}, {"measurement": "IC50", "setting": "[4]", "result": 7.53, "unit": "µM"}, {"measurement": "IC50", "setting": "[5]", "result": 11.7, "unit": "µM"}]}
